# Data published in the M2OR odorant receptor database.
# How the values were obtained:
# Settings in all cases: stereoisomer not certain
# UniProt B2RVX8 = biological target: T1, UniProt B2RVX8
# T1 sequence (whole entry): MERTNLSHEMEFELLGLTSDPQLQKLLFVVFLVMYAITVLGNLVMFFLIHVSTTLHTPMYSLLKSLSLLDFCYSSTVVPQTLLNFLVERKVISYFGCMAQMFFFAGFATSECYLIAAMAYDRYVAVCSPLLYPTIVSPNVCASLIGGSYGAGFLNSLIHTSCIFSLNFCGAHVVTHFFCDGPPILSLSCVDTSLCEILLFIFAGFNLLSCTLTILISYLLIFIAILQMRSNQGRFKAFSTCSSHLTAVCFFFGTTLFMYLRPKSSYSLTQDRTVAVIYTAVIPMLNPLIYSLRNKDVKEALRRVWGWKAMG
# Method in brief: (§1)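 Transient luciferase assays in mammalian cell lines were common, though methods varied by source. The values come from published papers and their supplementary material, with extra details from the original authors when needed. Responsive refers to a measured signal the original authors judged statistically different from baseline, and non-responsive (inactive) to the remainder.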
# UniProt E9Q546 = biological target: T2, UniProt E9Q546
# T2 sequence (whole entry): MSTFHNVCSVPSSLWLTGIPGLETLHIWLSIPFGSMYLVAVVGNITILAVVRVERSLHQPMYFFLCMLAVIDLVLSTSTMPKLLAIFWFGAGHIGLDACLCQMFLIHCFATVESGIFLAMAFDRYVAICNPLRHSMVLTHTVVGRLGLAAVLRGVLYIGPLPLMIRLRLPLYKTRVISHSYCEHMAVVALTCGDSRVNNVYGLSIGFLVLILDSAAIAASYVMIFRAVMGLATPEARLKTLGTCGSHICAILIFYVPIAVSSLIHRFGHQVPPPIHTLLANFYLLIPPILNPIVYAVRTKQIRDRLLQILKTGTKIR
# Method in brief: as §1
# UniProt K7N609 = biological target: T3, UniProt K7N609
# T3 sequence (whole entry): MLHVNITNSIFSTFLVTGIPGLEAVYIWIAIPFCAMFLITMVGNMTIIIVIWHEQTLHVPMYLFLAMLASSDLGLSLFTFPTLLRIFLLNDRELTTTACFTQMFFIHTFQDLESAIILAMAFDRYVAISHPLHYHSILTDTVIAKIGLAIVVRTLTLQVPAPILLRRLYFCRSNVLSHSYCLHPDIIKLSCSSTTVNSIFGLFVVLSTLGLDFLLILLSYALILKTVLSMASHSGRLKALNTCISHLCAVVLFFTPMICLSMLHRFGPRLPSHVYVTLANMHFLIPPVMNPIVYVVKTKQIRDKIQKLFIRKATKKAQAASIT
# Method in brief: as §1
# UniProt L7MU75 = biological target: T4, UniProt L7MU75
# T4 sequence (whole entry): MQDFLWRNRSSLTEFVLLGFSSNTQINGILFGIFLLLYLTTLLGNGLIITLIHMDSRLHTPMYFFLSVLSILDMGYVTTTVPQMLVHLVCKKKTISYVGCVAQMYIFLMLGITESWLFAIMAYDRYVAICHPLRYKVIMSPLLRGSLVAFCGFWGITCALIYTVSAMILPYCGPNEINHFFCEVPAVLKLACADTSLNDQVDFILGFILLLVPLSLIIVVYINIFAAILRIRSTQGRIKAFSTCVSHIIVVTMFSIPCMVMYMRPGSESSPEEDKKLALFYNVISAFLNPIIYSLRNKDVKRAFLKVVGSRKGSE
# Method in brief: as §1
# UniProt L7N210 = biological target: T5, UniProt L7N210
# T5 sequence (whole entry): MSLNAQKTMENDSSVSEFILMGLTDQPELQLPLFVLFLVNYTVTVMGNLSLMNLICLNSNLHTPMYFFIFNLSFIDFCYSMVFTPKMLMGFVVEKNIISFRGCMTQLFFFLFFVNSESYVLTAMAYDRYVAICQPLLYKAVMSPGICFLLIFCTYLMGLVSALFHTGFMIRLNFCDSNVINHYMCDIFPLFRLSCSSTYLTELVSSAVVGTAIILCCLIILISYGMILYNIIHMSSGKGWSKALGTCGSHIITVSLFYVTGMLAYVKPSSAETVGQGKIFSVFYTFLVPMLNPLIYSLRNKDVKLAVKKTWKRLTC
# Method in brief: as §1
# UniProt Q7TQV4 = biological target: T6, UniProt Q7TQV4
# T6 sequence (whole entry): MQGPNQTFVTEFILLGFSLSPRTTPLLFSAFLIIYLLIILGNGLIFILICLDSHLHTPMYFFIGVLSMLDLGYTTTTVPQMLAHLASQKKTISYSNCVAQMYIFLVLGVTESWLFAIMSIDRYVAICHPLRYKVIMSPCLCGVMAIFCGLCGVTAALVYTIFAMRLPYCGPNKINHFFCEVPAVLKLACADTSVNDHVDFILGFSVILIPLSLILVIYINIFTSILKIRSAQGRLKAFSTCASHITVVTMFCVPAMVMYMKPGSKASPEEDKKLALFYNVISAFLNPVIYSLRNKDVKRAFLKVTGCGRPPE
# Method in brief: as §1
# UniProt Q7TR71 = biological target: T7, UniProt Q7TR71
# T7 sequence (whole entry): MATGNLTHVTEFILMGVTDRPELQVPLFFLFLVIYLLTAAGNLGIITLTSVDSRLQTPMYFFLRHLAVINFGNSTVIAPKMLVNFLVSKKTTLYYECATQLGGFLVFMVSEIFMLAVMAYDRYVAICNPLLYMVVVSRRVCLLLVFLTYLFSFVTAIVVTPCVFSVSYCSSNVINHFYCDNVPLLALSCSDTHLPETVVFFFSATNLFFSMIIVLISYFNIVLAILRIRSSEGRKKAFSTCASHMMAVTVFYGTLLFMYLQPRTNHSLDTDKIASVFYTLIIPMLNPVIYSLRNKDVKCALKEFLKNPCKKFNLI
# Method in brief: as §1
# UniProt Q7TRA3 = biological target: T8, UniProt Q7TRA3
# T8 sequence (whole entry): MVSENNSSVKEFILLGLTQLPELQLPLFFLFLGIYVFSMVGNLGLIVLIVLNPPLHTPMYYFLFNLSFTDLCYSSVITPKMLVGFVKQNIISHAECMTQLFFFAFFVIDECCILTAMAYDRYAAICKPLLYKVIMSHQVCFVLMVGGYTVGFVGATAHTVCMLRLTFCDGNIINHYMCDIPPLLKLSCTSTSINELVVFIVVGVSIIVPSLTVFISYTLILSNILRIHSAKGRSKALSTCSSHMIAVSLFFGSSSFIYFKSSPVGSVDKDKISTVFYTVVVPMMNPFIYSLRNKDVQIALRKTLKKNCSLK
# Method in brief: as §1
# UniProt Q7TRE4 = biological target: T9, UniProt Q7TRE4
# T9 sequence (whole entry): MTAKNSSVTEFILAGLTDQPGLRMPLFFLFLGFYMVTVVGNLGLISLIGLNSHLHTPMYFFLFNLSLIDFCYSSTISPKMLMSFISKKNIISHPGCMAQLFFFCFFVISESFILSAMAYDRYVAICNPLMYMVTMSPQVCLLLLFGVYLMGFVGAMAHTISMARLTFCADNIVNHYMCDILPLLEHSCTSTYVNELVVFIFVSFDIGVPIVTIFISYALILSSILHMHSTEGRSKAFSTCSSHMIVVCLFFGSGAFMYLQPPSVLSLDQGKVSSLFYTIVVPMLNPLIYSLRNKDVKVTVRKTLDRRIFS
# Method in brief: as §1
# UniProt E9PVX1 = biological target: T10, UniProt E9PVX1
# T10 sequence (whole entry): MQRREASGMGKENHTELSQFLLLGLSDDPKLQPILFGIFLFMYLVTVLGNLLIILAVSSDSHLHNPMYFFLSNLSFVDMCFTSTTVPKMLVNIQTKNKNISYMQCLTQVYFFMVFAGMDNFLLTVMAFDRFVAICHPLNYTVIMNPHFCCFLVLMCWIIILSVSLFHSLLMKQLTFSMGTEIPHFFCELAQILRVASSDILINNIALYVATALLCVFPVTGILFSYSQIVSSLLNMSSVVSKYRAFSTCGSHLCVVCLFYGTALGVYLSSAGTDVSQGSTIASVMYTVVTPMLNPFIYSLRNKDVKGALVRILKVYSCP
# Method in brief: as §1
# UniProt E9PZ66 = biological target: T11, UniProt E9PZ66
# T11 sequence (whole entry): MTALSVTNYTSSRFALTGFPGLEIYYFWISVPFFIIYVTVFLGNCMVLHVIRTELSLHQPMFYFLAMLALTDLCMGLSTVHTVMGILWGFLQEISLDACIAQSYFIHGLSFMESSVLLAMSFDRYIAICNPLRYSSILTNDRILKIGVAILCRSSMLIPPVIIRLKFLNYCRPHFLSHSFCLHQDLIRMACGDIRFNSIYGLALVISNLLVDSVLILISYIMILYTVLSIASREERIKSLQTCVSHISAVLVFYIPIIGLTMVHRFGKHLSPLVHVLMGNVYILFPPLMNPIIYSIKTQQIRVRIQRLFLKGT
# Method in brief: as §1
# UniProt E9Q4X7 = biological target: T12, UniProt E9Q4X7
# T12 sequence (whole entry): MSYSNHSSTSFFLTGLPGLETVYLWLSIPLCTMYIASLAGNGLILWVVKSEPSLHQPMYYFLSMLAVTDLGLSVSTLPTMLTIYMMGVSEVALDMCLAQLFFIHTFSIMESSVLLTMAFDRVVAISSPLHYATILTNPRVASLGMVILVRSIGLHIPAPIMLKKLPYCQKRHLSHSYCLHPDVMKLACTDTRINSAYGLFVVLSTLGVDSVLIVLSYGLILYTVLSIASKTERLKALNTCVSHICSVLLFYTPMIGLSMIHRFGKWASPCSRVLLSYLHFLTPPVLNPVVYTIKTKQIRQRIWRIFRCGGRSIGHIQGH
# Method in brief: as §1
# UniProt E9Q6Z7 = biological target: T13, UniProt E9Q6Z7
# T13 sequence (whole entry): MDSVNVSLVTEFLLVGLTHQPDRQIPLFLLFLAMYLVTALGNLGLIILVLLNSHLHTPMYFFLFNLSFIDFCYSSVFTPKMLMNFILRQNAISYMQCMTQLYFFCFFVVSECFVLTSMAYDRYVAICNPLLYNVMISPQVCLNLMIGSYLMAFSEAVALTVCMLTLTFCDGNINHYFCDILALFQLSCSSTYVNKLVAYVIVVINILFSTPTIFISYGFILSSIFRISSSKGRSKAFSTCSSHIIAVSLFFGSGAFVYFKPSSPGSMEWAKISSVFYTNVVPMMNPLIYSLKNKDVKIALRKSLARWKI
# Method in brief: as §1
# UniProt Q3KPB0 = biological target: T14, UniProt Q3KPB0
# T14 sequence (whole entry): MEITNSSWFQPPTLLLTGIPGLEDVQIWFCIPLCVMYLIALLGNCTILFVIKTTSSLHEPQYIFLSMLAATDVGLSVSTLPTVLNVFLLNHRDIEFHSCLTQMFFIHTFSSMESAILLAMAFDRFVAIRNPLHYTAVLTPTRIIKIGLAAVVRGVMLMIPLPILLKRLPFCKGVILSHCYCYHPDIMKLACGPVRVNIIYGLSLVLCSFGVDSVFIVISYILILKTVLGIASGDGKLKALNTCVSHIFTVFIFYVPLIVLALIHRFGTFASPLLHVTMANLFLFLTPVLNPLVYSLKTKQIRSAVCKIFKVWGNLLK
# Method in brief: as §1
# UniProt Q3U0P3 = biological target: T15, UniProt Q3U0P3
# T15 sequence (whole entry): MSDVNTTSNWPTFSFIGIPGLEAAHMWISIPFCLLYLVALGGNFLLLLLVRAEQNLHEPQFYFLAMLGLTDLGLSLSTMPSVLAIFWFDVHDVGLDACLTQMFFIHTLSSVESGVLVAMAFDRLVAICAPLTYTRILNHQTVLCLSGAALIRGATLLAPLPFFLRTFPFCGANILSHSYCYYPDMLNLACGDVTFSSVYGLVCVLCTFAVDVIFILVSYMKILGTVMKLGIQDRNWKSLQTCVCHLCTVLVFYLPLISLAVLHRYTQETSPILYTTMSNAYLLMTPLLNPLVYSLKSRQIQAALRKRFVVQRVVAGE
# Method in brief: as §1
# UniProt Q7TQU8 = biological target: T16, UniProt Q7TQU8
# T16 sequence (whole entry): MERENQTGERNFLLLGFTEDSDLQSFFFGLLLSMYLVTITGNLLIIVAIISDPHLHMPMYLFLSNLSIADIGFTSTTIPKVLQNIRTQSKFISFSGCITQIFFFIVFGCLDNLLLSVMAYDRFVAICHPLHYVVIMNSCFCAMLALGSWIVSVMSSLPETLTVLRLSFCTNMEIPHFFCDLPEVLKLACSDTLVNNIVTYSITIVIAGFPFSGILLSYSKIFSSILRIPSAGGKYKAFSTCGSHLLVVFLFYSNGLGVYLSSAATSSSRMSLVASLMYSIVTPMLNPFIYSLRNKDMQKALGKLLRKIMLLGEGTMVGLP
# Method in brief: as §1
# UniProt Q7TR79 = biological target: T17, UniProt Q7TR79
# T17 sequence (whole entry): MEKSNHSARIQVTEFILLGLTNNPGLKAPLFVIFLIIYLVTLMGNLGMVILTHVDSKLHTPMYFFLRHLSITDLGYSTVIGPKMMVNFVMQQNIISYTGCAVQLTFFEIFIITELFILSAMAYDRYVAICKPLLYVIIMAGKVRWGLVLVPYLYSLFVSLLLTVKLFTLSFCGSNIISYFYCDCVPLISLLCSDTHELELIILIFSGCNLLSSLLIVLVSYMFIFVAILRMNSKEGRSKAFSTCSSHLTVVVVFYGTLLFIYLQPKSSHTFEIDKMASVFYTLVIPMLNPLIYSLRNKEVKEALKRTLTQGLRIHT
# Method in brief: as §1
# 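Further: active if original authors judged signal statistically different from baseline.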
SMILES,odorant receptor agonist call (UniProt B2RVX8),odorant receptor agonist call (UniProt E9Q546),odorant receptor agonist call (UniProt K7N609),odorant receptor agonist call (UniProt L7MU75),odorant receptor agonist call (UniProt L7N210),odorant receptor agonist call (UniProt Q7TQV4),odorant receptor agonist call (UniProt Q7TR71),odorant receptor agonist call (UniProt Q7TRA3),odorant receptor agonist call (UniProt Q7TRE4),odorant receptor agonist call (UniProt E9PVX1),odorant receptor agonist call (UniProt E9PZ66),odorant receptor agonist call (UniProt E9Q4X7),odorant receptor agonist call (UniProt E9Q6Z7),odorant receptor agonist call (UniProt Q3KPB0),odorant receptor agonist call (UniProt Q3U0P3),odorant receptor agonist call (UniProt Q7TQU8),odorant receptor agonist call (UniProt Q7TR79)
CCC1CCC(=O)O1 (stereo not drawn),inactive,inactive,inactive,inactive,inactive,active,active,inactive,inactive,–,–,–,–,–,–,–,–
CSSC,–,inactive,–,inactive,inactive,–,–,–,–,inactive,inactive,inactive,inactive,inactive,inactive,inactive,inactive
C=CCc1ccccc1,inactive,inactive,inactive,–,inactive,inactive,inactive,inactive,inactive,–,–,–,–,–,–,–,–
